From PubChem BioAssay
PPC-1+TRAIL kill: compounds killing PPC-1 cancer cells with TRAIL present, primary screen, TRAIL potentiator project, ATPLite luminescence, uHTS; 0.41% of 220,000 active; PPC-1 cells + TRAIL, ATPLite viability luminescence; cell killing (% activity), % at 4 µM or 5 µM; AID 1443, 2008;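 active = cell killing above 50% in the first pass at 4 µM, then a duplicate retest at 5 µM averaging 50% or more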
NF-kB neuron act: activators of NF-kB expression in neurons, primary screen, cell-based, HTS; 1.6% of 190,000 active; fold change at 12.5 µM; human neuronal cells, NF-kB reporter expression; stronger effect = higher value; AID 1239, 2008; in the data active = fold change above about 3.3
FLuc inh counter: firefly luciferase enzyme inhibitors, primary screen, artefact control for luciferase-based inhibitor screens, biochemical, luminescence, ATPLite; Luciferin 4-monooxygenase (Photinus pyralis), P08659; 10 min; inhibition, % at 10 µM; 1.5% of 200,000 active; AID 1006, 2008;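 active = inhibition above about 50% when tested at 10 µM, limit read from the data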
Target sequence (P08659 whole entry, looked up): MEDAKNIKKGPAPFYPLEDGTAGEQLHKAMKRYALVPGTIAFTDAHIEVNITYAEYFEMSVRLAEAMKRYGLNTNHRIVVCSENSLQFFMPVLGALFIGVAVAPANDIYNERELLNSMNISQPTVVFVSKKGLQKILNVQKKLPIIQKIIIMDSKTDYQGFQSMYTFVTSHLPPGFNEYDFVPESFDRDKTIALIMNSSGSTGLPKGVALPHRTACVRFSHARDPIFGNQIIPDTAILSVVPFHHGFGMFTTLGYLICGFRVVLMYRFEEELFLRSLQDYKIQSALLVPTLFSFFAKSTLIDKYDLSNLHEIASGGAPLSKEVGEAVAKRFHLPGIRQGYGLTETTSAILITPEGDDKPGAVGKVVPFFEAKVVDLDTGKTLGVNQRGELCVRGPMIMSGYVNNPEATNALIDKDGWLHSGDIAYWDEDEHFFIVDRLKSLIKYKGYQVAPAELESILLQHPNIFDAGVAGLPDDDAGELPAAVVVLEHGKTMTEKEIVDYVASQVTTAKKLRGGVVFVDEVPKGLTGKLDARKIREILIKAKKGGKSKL
FLuc act counter: FLuc activators, initial screening, artefact control for FLuc-dependent activation tests, biochemical, ATPlite luminescence | 200,000 tested, under 10 active | activation factor at 10 µM | ATPlite luciferase biochemical, 10 min; 0 = ATP-free wells, 1 = DMSO control;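 active = luciferase activation factor, scaled between plate controls, of at least 2 with compound at 10 µM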
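System: cell-free luciferase reagent; medium: PBS as buffer for the ATP substrate; doses: test compounds dosed from 2 mM stocks in 100% DMSO; incubation: 10 min, room temperature; measured by: luminescence from luciferase reaction; read-out: luciferase activation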
APP 5'UTR act: activators of APP 5'UTR luciferase reporter, primary screen, SH-SY5Y cells; SH-SY5Y APP 5'UTR luciferase reporter, luminescence; zero percent = DMSO vehicle wells; activation, % at 2 µM; 1% of 190,000 active; AID 1276, 2008;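 active = activation above a set limit, based on mean plus 3 SD of controls, cut at about 140% in these data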
C8 TRAIL sens: viability loss with TRAIL in NB7+C8 cells, primary screen, TRAIL sensitizer project, cell-based, ATPlite luminescence. inhibition (viability loss, TRAIL sensitization), % at 10 µM. 1% of 360,000 active. AID 624354, 2012;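 active = compounds causing at least 50% loss of cell viability in the single-dose screen, relative to plate controls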
Numbers stand for hits; i = inactive; nt = no result shown. Shown are actives, neighbours in structure and some others; about 2.2% of the full set was active somewhere.

SMILES	PPC-1+TRAIL kill	NF-kB neuron act	FLuc inh counter	FLuc act counter	APP 5'UTR act	C8 TRAIL sens
COc1ccc(C(=O)/C=C/c2ccc(O)cc2)c(O)c1CC=C(C)C	i	5	i	i	i	i
CNc1cc([N+](=O)[O-])ccc1N/C=C/C(=O)c1cccs1	i	i	i	i	i	i
O=Cc1cn(-c2ccccc2)nc1-c1ccccc1	nt	nt	nt	nt	nt	i
Cc1cc(N/N=C/c2ccccc2O)c2ccccc2n1	nt	nt	nt	nt	nt	i
CC(C)(C)c1ccc(C(=O)N2[C@H](COCc3ccccc3)C=CS2(=O)=O)cc1	nt	nt	nt	nt	nt	i
CCCCN(C=O)c1c(CC)nc2c(OCc3ccc(C(F)(F)F)cc3)cccn12	nt	nt	nt	nt	nt	i
OC(c1cc(F)cc(Cl)c1)c1ncc(-c2ccccc2C(F)(F)F)[nH]1 (centres undefined)	nt	nt	nt	nt	nt	i
N#Cc1c(NC(=O)c2cccnc2)sc2c1CCC2	i	i	53.9	i	i	i
CC1=C([N+](=O)[O-])C(c2cccc(Br)c2)C2=C(N1)c1ccccc1C2=O (centres undefined)	i	4.47	i	i	i	i
COC(=O)c1ccc(C(=O)N2CCCCCC2(C)C(=O)NC(C)C)cc1 (centres undefined)	nt	nt	nt	nt	nt	i
CCOC(=O)c1csc(NC(=O)c2ccccc2)n1	i	3.6	i	i	144	i
COc1ccc(-c2noc(CCC(=O)NC3CCCCC3)n2)cc1OC	i	i	i	i	i	i
Cc1cccnc1Nc1nc(-c2ccccn2)cs1	i	7.53	i	i	i	49.2
CN(C)c1ccc(/C=C(\Cl)c2nc3ccccc3s2)cc1	i	i	64	i	i	i
COc1ccc(NC(=O)C2=Cc3ccccc3OC2)cc1	i	9.5	52	i	157	i
Cc1cccc(C)c1NC(=O)C1(C)CSCC(=O)N1CCOc1ccccc1 (centres undefined)	nt	nt	nt	nt	nt	i
CCOC(=O)C1CCN(C(=O)C2c3ccccc3C(=O)N(C)C2c2ccc(OC)cc2)CC1 (centres undefined)	i	i	i	i	i	54
CCn1c([N+](=O)[O-])nc2c1c(=O)[nH]c(=O)n2C	i	4.8	i	i	i	i
COc1ccc(-c2cc(C(=O)NC(C)C)no2)cc1	i	3.68	i	i	i	i
Cc1cc(C2=NNC(=NCCc3ccccc3)SC2)c(C)n1CC1CCCO1 (centres undefined)	i	i	i	i	i	i
Cc1cc(Br)cn2c(Cc3cccc(F)c3)c(-c3ccc(C#N)cc3)nc12	nt	nt	nt	nt	nt	i
CC(C)(CO)NC(=O)c1ccc2c(c1)C(=O)c1ccccc1-2	nt	nt	nt	nt	nt	i
CC(C)c1ccc(NC(=O)c2cc(Br)ccc2Br)cc1	i	i	i	i	i	i
Cc1cc(C(=O)Nc2cccc(C(=O)O)c2)oc1C	i	7.04	i	i	i	i
Cc1ccc(C(=O)O)cc1NC(=S)NC(=O)c1ccc(-c2ccccc2)cc1	i	i	86	i	i	i
SMILES	PPC-1+TRAIL kill	NF-kB neuron act	FLuc inh counter	FLuc act counter	APP 5'UTR act	C8 TRAIL sens
CCc1nc2ccc(C(=O)Nc3cccc(OCC(=O)N(C)C)c3)cn2c1N(C)Cc1cc2ccccc2s1	nt	nt	nt	nt	nt	i
CCN(c1ccccc1)S(=O)(=O)c1ccc(OC)c(NC(=O)c2cccs2)c1	i	i	i	i	i	i
CCCCN1C(=O)C(=O)N(c2ccccc2)C1=S	i	3.4	i	i	i	i
O=c1oc(-c2ccccc2)nc2sc3c(c12)CCCC3	i	6.14	i	i	i	i
Cc1ccccc1N1Cc2ccccc2C1=O	nt	nt	nt	nt	nt	i
Cc1ccc(/C=N/NC(=O)c2cc(C)oc2C)cc1	i	nt	nt	nt	nt	50.2
CCCCNC(=O)c1nc(C2CCNCC2)oc1-c1ccccc1	nt	nt	nt	nt	nt	i
Cc1cccc(/C(N)=N/OC(=O)N2c3ccccc3Sc3ccccc32)c1	i	i	i	i	i	i
O=C(Nc1nccs1)c1sc2ccccc2c1Cl	i	7	85	i	234	74
CC(=O)c1ccc(N=Nc2c(C)[nH][nH]c2=O)cc1	nt	nt	nt	nt	nt	i
Cc1ccc(Cl)cc1N1CCN(C(=O)c2noc(C(C)C)c2[N+](=O)[O-])CC1	nt	nt	nt	nt	nt	95
COc1ccc2c(c1)CCc1c(C(=O)NC3CCCCC3)noc1-2	i	i	i	i	145	i
COc1ccc(-n2cnc3sc(-c4ccccc4)cc3c2=O)cc1	i	3.5	i	i	i	i
COc1ccc(C(=O)Nc2ccccc2C(=O)N/N=C/c2ccco2)cc1	i	i	96.9	i	i	84.0
c1ccc2c(c1)-c1nc3ccccc3cc1C2N1CCCCC1 (centres undefined)	nt	nt	nt	nt	nt	i
O=C(Nc1ccc2c(c1)CCC2)c1ccccc1	i	8	62	i	172	i
COc1ccc(N/N=C(\C#N)C(=N)N2CCCCC2)cc1	i	nt	nt	nt	nt	i
COc1ccc(OCCNC(=O)c2ccc3nc(C)c(N(C)Cc4ccc(NC(C)=O)cc4)n3c2)cc1	nt	nt	nt	nt	nt	i
COc1ccccc1-c1ccc2c(c1)C(C)(Cc1ccc(OC(F)(F)F)cc1)C(=O)N2 (centres undefined)	nt	nt	nt	nt	nt	i
COc1ccc2nc(SCC(=O)N3CC(=O)Nc4ccccc43)c(C#N)cc2c1	i	i	i	i	i	i
Clc1ccc(-c2cn3cc(Br)ccc3n2)cc1Cl	i	7.2	53	i	201	i
CN(C)c1ccc(N/C=C/C(=O)c2ccccc2)cc1	i	i	92	i	i	67
O=C(Nc1ccc(N2CCOCC2)cc1N1CCOCC1)c1cccs1	i	i	i	i	i	i
O=C(CSc1nnc(CNC(=O)c2ccccc2)o1)Nc1ccc2c(c1)OCCO2	nt	nt	nt	nt	nt	i
Brc1ccc(-c2nc(-c3ccccn3)no2)o1	i	i	74	i	i	i
SMILES	PPC-1+TRAIL kill	NF-kB neuron act	FLuc inh counter	FLuc act counter	APP 5'UTR act	C8 TRAIL sens
COC(=O)C(Cc1ccccc1)NC(=O)c1ccc(C)cc1 (centres undefined)	nt	i	60.0	i	i	i
Cc1ccc(C(=O)NCCn2c(N)c(C#N)c3nc4ccccc4nc32)cc1	73	i	i	i	i	i
Oc1ccc(CN2CCCCC2)c2cccnc12	i	11	i	i	i	i
Cc1ccc(O)c(N=CC2=C(O)c3ccccc3C2=O)c1	i	4.2	i	i	i	i
Cc1ccccc1-c1cnc(C(O)c2c(C)ccc3ccccc23)[nH]1 (centres undefined)	nt	nt	nt	nt	nt	i
CCCCCCCCCCCCC/C=C/[C@@H](O)[C@@H](N)CO	nt	nt	nt	nt	nt	71.2
CCOC(=O)c1sc2nc(N3CCOCC3)c3c(c2c1N)CC(C(C)C)OC3 (centres undefined)	i	i	i	i	i	i
O=C(Nc1ccc(Cl)cc1)C(c1ccccc1)N(CCO)CCO (centres undefined)	i	4.3	i	i	i	i
COC(=O)c1ccc(NC(=O)c2ccc3c(c2)OCO3)cc1	i	i	i	i	i	i
CC[C@]12c3[nH]c4ccc(OC)cc4c3CCN1C(=O)C(CC(=O)NCc1cccc(C(F)(F)F)c1)C[C@@H]2C(=O)N1CCN(C(=O)c2ccco2)CC1 (some centres undefined)	nt	nt	nt	nt	nt	i
CC(C)(C)n1ncc2c(=O)n(CC(=O)NCc3ccc(F)cc3)cnc21	i	3.49	i	i	169.1	i
CN(c1ccc(F)cc1)S(=O)(=O)c1ccc2[nH]cc(C(=O)O)c(=O)c2c1	62	i	i	i	i	i
CCOC(=O)c1cc2c(C)n(-c3ccc(C)cc3)c(C)c2ccc1=O	i	i	84	i	i	59
